Legend:
[1] = Chemical stability assessed as compound epimerization in potassium phosphate buffer of pH 7; type: physicochemical
How it was run: (§1)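 Start concentration 0.25 mg/mL, followed over time at pH 7 in water, pH 7 phosphate (0.05 M) or pH 9 borate (0.1 M). Aliquots were drawn at intervals and HPLC measured the parent and the P1-(R) epimer VRT-394. k_obs is the sum of the forward and reverse epimerization rate constants; relative rate is taken against pH 7 water.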

[2] = system: Plasma; assay: Stability in human plasma assessed as conversion to VRT-394 at 10 uM after 1 hr; type: ADME, cell-free; settings: 1 µM, in the assay text read “1 uM” for “10 uM”
[3] = system: Hepatitis C virus; assay: Antiviral activity against HCV by viral replicon assay; type: functional, Hepacivirus hominis
[4] = Stability in potassium phosphate buffer of pH 7; type: physicochemical; how it was run: as §1
[5] = Terminal half life in Sprague-Dawley rat at 10 mg/kg, po; type: ADME, organism-based; parameters: dose 10 mg/kg, route oral; settings: in vivo, read-out: beta t1/2 (converted)
How it was run: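 Male Sprague-Dawley rats with cannulas received 10 mg/kg by gavage at 1 mg/mL (10 mL/kg) in a solid dispersion (HPMC-AS/SLS) taken up in 1% HPMC-AS and 10% vitamin E TPGS. Blood was drawn from 0.25 to 24 h into EDTA; plasma was acidified and assayed by LC/MS/MS. Parameters came from noncompartmental analysis.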

[6] = system: Plasma; assay: Stability in human plasma assessed as conversion to VRT-394 at 1 uM after 1 hr
[7] = system: Plasma; assay: Stability in dog plasma relative to telaprevir; type: ADME, cell-free, Canis lupus familiaris
How it was run: (§2)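 Rat, dog or human plasma was preincubated at 37 °C and spiked from DMSO stock to a final 1 or 10 μM (final DMSO 1%), in triplicate with shaking. Control was 0.1 M potassium phosphate pH 7.4. Sampling was at 0–120 min (rat, dog) or 0–180 min (human, buffer). Samples were acidified, extracted with ethyl acetate and run on chiral LC-MS/MS (MRM). Epimerization was scored by initial rate and k_H/k_D.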

[8] = system: Plasma; assay: Stability in rat plasma relative to telaprevir; type: ADME, cell-free; how it was run: as §2
[9] = Stability in boric acid-potassium chloride buffer of pH 9; type: physicochemical; how it was run: as §1
[10] = Stability in rat plasma assessed as compound epimerization at 10 uM; type: ADME, cell-free; how it was run: as §2
[11] = Inhibition of HCV NS3/4A protease; parameters: species or system Hepacivirus hominis
[12] = system: Plasma; assay: Stability in human plasma relative to telaprevir; type: ADME, cell-free; how it was run: as §2

Structure (SMILES): CCC[C@H](NC(=O)[C@@H]1[C@H]2CCC[C@H]2CN1C(=O)[C@@H](NC(=O)[C@@H](NC(=O)c1cnccn1)C1CCCCC1)C(C)(C)C)C(=O)C(=O)NC1CC1
- half-life [1]: 35 h
- Activity [2]: 35%
- IC99 [3]: 3.3 µM

Structure (SMILES): [2H][C@@](CCC)(NC(=O)[C@@H]1[C@H]2CCC[C@H]2CN1C(=O)[C@@H](NC(=O)[C@@H](NC(=O)c1cnccn1)C1CCCCC1)C(C)(C)C)C(=O)C(=O)NC1CC1
- Activity [4]: Stable
- half-life [5]: 1.5 h
- Activity [6]: 10%
- Activity [7]: Stable
- Activity [8]: Stable
- Activity [9]: Stable
- half-life at 10 µM [10]: > 4 h
- Ki [11]: 20 nM
- Activity [12]: Stable
- IC99 [3]: 4 µM

Structure (SMILES): CCC[C@@H](NC(=O)[C@@H]1[C@H]2CCC[C@H]2CN1C(=O)[C@@H](NC(=O)[C@@H](NC(=O)c1cnccn1)C1CCCCC1)C(C)(C)C)C(=O)C(=O)NC1CC1
- Ki [11]: > 1000 nM

From ChEMBL document CHEMBL1154695 (J Med Chem, 2009)
